Runt-SMMHC FRET: inhibitors of human RUNX1 Runt domain binding to CBFb-SMMHC | Q01196+Q13951 | Cerulean-Runt/Venus-CBFb-SMMHC FRET ratio 530/480, 1 h | inhibition, % at 20 µM | 0.74% of 220,000 active | AID 1434;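 active = mean inhibition across duplicate retests at 20 µM reaching about 50%, limit read from the data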;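 also: 0% = DMSO wells and 100% = wells with excess untagged CBFb-SMMHC; inhibitors lower the FRET ratio by blocking Runt binding to CBFb-SMMHC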
Runt-CBFb FRET: inhibitors of human RUNX1 Runt domain binding to CBFb. 0.46% of 220,000 active. Q01196+Q13951. Cerulean-Runt/Venus-CBFb FRET ratio 530/480, 1 h. inhibition, % at 20 µM. AID 1496;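 active = inhibition over about 50% at 20 µM in the single-dose screen, limit read from the data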;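 also: 0% = DMSO wells and 100% = excess unlabeled CBFb competitor control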
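Assay system: Cerulean-Runt domain fusion protein, energy donor; Signal: fluorescence energy transfer, 422 nm excitation, 530/480 nm emission; Timing: 1 h compound exposure, room temperature; Control set: unlabeled CBFb; Medium: Tris buffer pH 7.5 with salts and BSA; Compound: single test concentration of 20 µM, 1% DMSO final; Probe or stimulus: Venus-CBFb 100 nM.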
CaV13 FRET inh: Disruptors of the CACNA1D IQ motif to Ca2+-dependent inactivation inhibitor domain association, primary screening, Förster resonance energy transfer in intact living …; HEK cells, CFP/YFP FRET ICDI-IQ, plate reader, 10 min; percent FRET-ratio fall versus neutral wells; inhibition, % at 12.3 µM; 0.098% of 340,000 active;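 active = mean replicate inhibition of at least 30% and at least 1% of replicates passing that level; inconclusive = only one of the two criteria is met; inactive = neither criterion is met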;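 also: 0% = median of the neutral control wells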
LANA-H2A inh: blocks KSHV LANA binding to histone H2A/H2B; Q9QR71; cell-free LANA-H2A/H2B peptide, fluorescence polarization; inhibition, % (test concentration not listed); 0.6% of 320,000 active; in the data active = inhibition mostly above about 10%, no sharp cut-off; inactive = mostly below about 6.7%
HDAC3 inhib: human HDAC3 inhibition. inhibition, % at 8.3 µM. O15379. recombinant HDAC3, fluorogenic peptide/trypsin coupled, fluorescence. AID 2718. 0.15% of 320,000 active; in the data active = inhibition above about 26%, passing the limit was not always enough; inconclusive = no clear call, values can overlap the other calls
RanGTP-Impb inh: disruptors of Ran-importin-beta complex formation – biochemical, FRET, CFP-Ran, YFP-importin-beta, homogeneous, primary screen. cell-free CFP-Ran/YFP-importin-beta FRET ratio. inhibition, % (no concentration beside the values). 1.1% of 300,000 active;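 active = more than half of the replicate wells show a fall in the fluorescence ratio signal beyond about 16%, limit read from the data, passing the limit was not always enough; inconclusive = exactly half of the replicate wells pass the set limit; inactive = fewer than half of replicates pass the limit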;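 also: 0% = DMSO wells and 100% = Ran loaded with GDP instead of GTP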
Numbers without * were called inactive. An excerpt weighted towards active compounds, which were near 1.9% of everything screened.

COc1ccc(-c2ccc(-c3noc(C)n3)c(OC)n2)cc1 was read as Runt-SMMHC FRET 2.6, Runt-CBFb FRET 0.0, CaV13 FRET inh -7.6, LANA-H2A inh 7.7, HDAC3 inhib -8.5 and RanGTP-Impb inh -0.3.
For Cc1cccc2sc(NNC(=O)c3ccc(S(=O)(=O)N4CCCC(C)C4)cc3)nc12 (stereo not given) the results were Runt-SMMHC FRET 21.8, Runt-CBFb FRET 40.2, CaV13 FRET inh 42.7*, LANA-H2A inh 0.3, HDAC3 inhib 0.1 and RanGTP-Impb inh 0.1.
`CCOC(=O)C1=C(C)N(C)C(=S)N(C)C1c1ccc(OC)cc1` (stereo not given) gave Runt-SMMHC FRET 2.0, Runt-CBFb FRET -4.8, CaV13 FRET inh 2.0, LANA-H2A inh -6.9, HDAC3 inhib 4.8 and RanGTP-Impb inh -0.9.
Screening Cc1nc(N[C@@H](Cc2c[nH]c3ccccc23)C(=O)O)c2oc3ccccc3c2n1 returned Runt-SMMHC FRET 6.0, LANA-H2A inh 18.5* and HDAC3 inhib 2.9.
For CCn1c(SCC(=O)Nc2ncc(C(F)(F)F)cc2Cl)nnc1-c1cccc(C)c1 the results were Runt-SMMHC FRET 1.6, Runt-CBFb FRET 0.2, CaV13 FRET inh -5.7, LANA-H2A inh -2.1 and RanGTP-Impb inh 2.2.
`Cc1ccccc1NS(=O)(=O)c1ccc(C(=O)NCC(c2ccccc2)N(C)C)cc1` (stereo not given) gave CaV13 FRET inh -5.7, LANA-H2A inh 5.7, HDAC3 inhib 6.3 and RanGTP-Impb inh -1.4.
For COc1ccc(-c2c(C)c3ccc(OCC(C)=O)cc3oc2=O)cc1 the results were Runt-SMMHC FRET 0.3, Runt-CBFb FRET -2.0, LANA-H2A inh -6.2, HDAC3 inhib -5.8 and RanGTP-Impb inh -1.4.
`O=c1c2ccccc2c2ccccc2c(=O)n1Cc1ccco1` gave Runt-SMMHC FRET -0.6, Runt-CBFb FRET -0.5, LANA-H2A inh -3.9, HDAC3 inhib 7.0 and RanGTP-Impb inh -1.4.
CC(=O)Nc1ccc(C(=O)NNC(=O)c2ccc(Cl)cc2)cc1 was read as CaV13 FRET inh -2.1, LANA-H2A inh -3.5, HDAC3 inhib -0.2 and RanGTP-Impb inh 0.7.
Screening COc1cccc(Cn2cc(C)cc(NC(=O)NCc3ccccc3)c2=O)c1 returned CaV13 FRET inh -5.5, LANA-H2A inh 23.1*, HDAC3 inhib 2.4 and RanGTP-Impb inh -3.7.
`COc1ccccc1CP(=O)(c1ccccc1)c1ccccc1` gave Runt-SMMHC FRET 2.7, Runt-CBFb FRET 0.0, CaV13 FRET inh -4.8, LANA-H2A inh -2.8, HDAC3 inhib 1.4 and RanGTP-Impb inh -1.0.
COC(=O)c1ccc(COc2ccc(/C=C(\C#N)c3nc4ccccc4[nH]3)cc2OC)o1 was read as Runt-SMMHC FRET -57.3, Runt-CBFb FRET -20.5, CaV13 FRET inh -11.7, LANA-H2A inh -1.3, HDAC3 inhib -0.6 and RanGTP-Impb inh 6.0.
For Cc1cc(Oc2nc3ccccn3c(=O)c2/C=C(\C#N)C(=O)NC2CCS(=O)(=O)C2)ccc1Cl (stereo not given) the results were CaV13 FRET inh -4.6, LANA-H2A inh -7.0, HDAC3 inhib -12.6 and RanGTP-Impb inh 58.6*.
For CCN1CCc2c(OCC(=O)Nc3ccc(C)cc3)cccc2C1=O the results were LANA-H2A inh -1.5, HDAC3 inhib -3.2 and RanGTP-Impb inh 1.5.
For CCN(CC)c1ccc2c(Cl)c(Br)c(=O)oc2c1 the results were Runt-SMMHC FRET -14.1, Runt-CBFb FRET 11.7, LANA-H2A inh 3.3, HDAC3 inhib -1.0 and RanGTP-Impb inh 43.3*.
Screening O=c1c2ccccc2[nH]c2ccc(O)cc12 returned CaV13 FRET inh 4.0, LANA-H2A inh 5.7, HDAC3 inhib -10.6 and RanGTP-Impb inh 166.3*.
`COc1ccc(/C(O)=C/c2nc3ccccc3n(-c3ccccc3)c2=O)cc1` gave Runt-SMMHC FRET 10.0, Runt-CBFb FRET -78.2, LANA-H2A inh 4.0, HDAC3 inhib 0.8 and RanGTP-Impb inh 46.7*.
Cc1cc(/C=C2\SC(=S)N(C)C2=O)c(C)n1-c1cccc(O)c1 was read as Runt-SMMHC FRET -47.6, Runt-CBFb FRET -15.2, CaV13 FRET inh 16.4, LANA-H2A inh -2.8, HDAC3 inhib 13.4 and RanGTP-Impb inh 36.2*.
Screening CC1C/C(=N\NC(=O)c2ccc(NS(=O)(=O)c3ccc(Br)cc3)cc2)CC(C)(C)C1 (stereo not given) returned Runt-SMMHC FRET 4.5, Runt-CBFb FRET 2.4, CaV13 FRET inh -4.4, LANA-H2A inh -0.5, HDAC3 inhib 36.9* and RanGTP-Impb inh -2.9.
`Cc1ccc2c(N)[nH]nc2n1` gave Runt-SMMHC FRET -4.8, Runt-CBFb FRET 1.1, CaV13 FRET inh 3.9, LANA-H2A inh -2.2, HDAC3 inhib 3.0 and RanGTP-Impb inh -2.8.
For O=P(O)(O)CP(=O)(O)O the results were Runt-SMMHC FRET -3.9, Runt-CBFb FRET -0.6, LANA-H2A inh 81.2* and RanGTP-Impb inh inconclusive.
For COc1cccc2c1nc(C)c1cc(C)oc12 the results were Runt-SMMHC FRET 2.7, Runt-CBFb FRET -1.1, CaV13 FRET inh -6.2, LANA-H2A inh -3.7, HDAC3 inhib -3.0 and RanGTP-Impb inh 33.3*.
CCCCCCCCOc1ccc(C2OC34CCCCC3C(C#N)(C#N)C2(C#N)C(=N)O4)cc1 (stereo not given) was read as Runt-SMMHC FRET 55.7*, Runt-CBFb FRET 25.0, LANA-H2A inh 3.8, HDAC3 inhib -13.4 and RanGTP-Impb inh 43.6*.
Screening O=S(=O)(NC1CC2CCC1C2)c1ccc2c(c1)OCCO2 (stereo not given) returned Runt-SMMHC FRET -1.8, Runt-CBFb FRET -1.3, CaV13 FRET inh -0.2, LANA-H2A inh 20.1*, HDAC3 inhib 3.3 and RanGTP-Impb inh 5.8.
`CC(C)CCNC(=O)c1cc(S(=O)(=O)N2CCc3ccccc32)cn1C` gave CaV13 FRET inh -9.1, LANA-H2A inh 1.9, HDAC3 inhib 0.4 and RanGTP-Impb inh -0.3.
`Clc1cc(Br)ccc1OCCn1ccnc1` gave Runt-SMMHC FRET -0.8, Runt-CBFb FRET -0.2, CaV13 FRET inh -3.1, LANA-H2A inh 0.3, HDAC3 inhib 3.5 and RanGTP-Impb inh -2.0.
`CC(C)(C)OC(=O)N[C@@H](Cc1ccccc1)c1nnc(SCC(=O)O)o1` gave Runt-SMMHC FRET -1.4, Runt-CBFb FRET -2.6, CaV13 FRET inh -5.1, LANA-H2A inh 1.4, HDAC3 inhib 9.5 and RanGTP-Impb inh 0.0.
O=C1/C(=C/c2ccccc2[N+](=O)[O-])COc2ccccc21 was read as Runt-SMMHC FRET -0.2, Runt-CBFb FRET 3.9, CaV13 FRET inh -2.7, LANA-H2A inh 4.4, HDAC3 inhib 3.0 and RanGTP-Impb inh 4.4.
For NCC1CCC(C(=O)Oc2ccc(CCC(=O)O)cc2)CC1 (stereo not given) the results were CaV13 FRET inh -4.3, LANA-H2A inh -3.5, HDAC3 inhib 81.3* and RanGTP-Impb inh -0.2.
`O=C(/C=C/c1cccs1)c1ccc([N+](=O)[O-])cc1` gave Runt-SMMHC FRET -8.6, Runt-CBFb FRET 1.4, CaV13 FRET inh -1.5, LANA-H2A inh -0.8, HDAC3 inhib 6.1 and RanGTP-Impb inh 2.4.
